Bioassay records: PubChem BioAssay, several laboratories
AI-2 QS modul = Vibrio harveyi AI-2 quorum sensing modulators, primary screen, JMH597 strain, luminescence/OD600 ratio; 0.4% of 300,000 active; activity change, % at 7.5 µM; Vibrio harveyi JMH597 AI-2 luminescence/OD600 ratio, 9 h; stronger effect = lower value; strain lacks LuxN and CqsS sensors; 0 = neutral-control median; AID 2094, 2009; in the data active = activity change below about -75%, passing the limit was not always enough;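 also: luminescence divided by OD600 gain over 9 h not by final OD600 alone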
MsrA act = bovine MsrA enzyme activators, primary screen, biochemical, absorbance, HTS. purified bovine MsrA, absorbance read-out. activation, % at 10.6 µM. 0.3% of 360,000 active. AID 602163, 2012; in the data active = activation above about 7.5%;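 also: 0% = vehicle and 100% = reference activator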
HTR2A ag = mouse Htr2a agonists via beta-arrestin recruitment, primary screen, cell-based, luminescence | 5-hydroxytryptamine receptor 2A (Mus musculus), P35363 | CHO-K1 mHTR2A beta-arrestin complementation; percent of 30 µM serotonin response | activation, % at 7.6 µM | 0.66% of 360,000 active | AID 624169, 2012;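 active = activation above a run cutoff, the mean activation of all tested compounds plus 3 SD, cut at about 14% in these data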;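 also: 0% = plate median of compound wells and 100% = 30 µM serotonin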
Target sequence (P35363 whole entry, looked up): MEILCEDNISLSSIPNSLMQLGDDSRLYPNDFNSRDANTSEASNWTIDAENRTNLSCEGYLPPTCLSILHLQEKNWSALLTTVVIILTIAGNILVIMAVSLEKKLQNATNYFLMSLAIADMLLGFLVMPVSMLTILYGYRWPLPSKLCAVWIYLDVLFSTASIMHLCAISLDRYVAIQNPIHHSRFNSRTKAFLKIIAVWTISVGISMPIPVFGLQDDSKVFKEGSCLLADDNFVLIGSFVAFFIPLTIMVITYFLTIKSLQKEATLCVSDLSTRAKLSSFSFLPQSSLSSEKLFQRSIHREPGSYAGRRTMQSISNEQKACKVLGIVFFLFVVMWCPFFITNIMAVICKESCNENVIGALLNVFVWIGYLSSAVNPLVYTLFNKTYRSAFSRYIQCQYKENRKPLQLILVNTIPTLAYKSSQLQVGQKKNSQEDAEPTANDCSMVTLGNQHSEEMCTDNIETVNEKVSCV
Tb MetRS inh = T. brucei MetRS inhibitors, primary screen, biochemical, luminescence; methionyl-tRNA synthetase (Trypanosoma brucei brucei); purified T. brucei MetRS, ATP depletion, Kinase-Glo luminescence; inhibition, % at 11.9 µM; 0.4% of 360,000 active; AID 624268, 2012;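 active = inhibition above a per-plate cutoff of the control wells' mean inhibition plus 3 SD, cut at about 5.5% in these data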;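 also: 0% = DMSO wells median and 100% = median of wells with control inhibitor compound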
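System: purified T. brucei MetRS enzyme / Detection: Kinase-Glo luciferase luminescence reporting remaining unconsumed ATP / Medium: HEPES buffer with MgCl2, KCl, DTT, spermine, BSA, pyrophosphatase / Replication: singlicate, one well per compound / Evaluation: percent inhibition relative to median high and low control wells / Schedule: 2 h aminoacylation at 25 °C after 15 min preincubation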
MsrA inhibitor = bovine MsrA enzyme inhibitors, primary screen, biochemical, absorbance, HTS; Methionine sulfoxide reductase A (Bos taurus); purified bovine MsrA, absorbance read-out; inhibition, % at 15.5 µM; 0.75% of 360,000 active; AID 651718, 2012; in the data active = inhibition above about 4.5%;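 also: 0% = vehicle wells with enzyme and 100% = reference inhibitor wells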
AHR activator = AHR activators, primary screen, cell-based, luminescence, luciferase reporter, human; 2.5% of 320,000 active; Aryl hydrocarbon receptor (Homo sapiens), P35869; AHR-responsive luciferase reporter cells; activation, % at 5 µM; in the data active = activation above about 47%;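 also: 0% = vehicle wells and 100% = reference agonist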
AHR act cf = AHR activators, confirmation, cell-based, luminescence, luciferase reporter, human. activation, % at 9 µM. shares compounds with AHR activator. human cells, AHR-responsive luciferase reporter. 87% of 2,300 active. AID 2845, 2010; in the data active = activation above about 49%;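 also: HepG2 hepatoma cells carrying a DRE-driven firefly luciferase reporter; 0% = vehicle wells and 100% = reference agonist wells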
PXR act counter = human PXR activators, counter-screen for AHR activator project, cell-based, luciferase luminescence. shares compounds with AHR activator. cell-based PXR reporter. activation, % at 11.6 µM. 88% of 2,300 active. AID 434939, 2010; in the data active = activation above about 11%;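 also: human hepatoma DPX-2 cells expressing full-length human PXR; 0% = DMSO and 100% = reference agonist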
The depositor's hits bear a star; . = no result shown. The list is not random: actives were taken first. Their share in the collection is about 4.4%.

SMILES | AI-2 QS modul | MsrA act | HTR2A ag | Tb MetRS inh | MsrA inhibitor | AHR activator | AHR act cf | PXR act counter
CCCCC(=O)Nc1nc(C)c(-c2csc(Nc3cc(OC)ccc3OC)n2)s1 | 24.4 | -3.8 | 2.7 | -0.5 | 0.3 | 85.5* | 81.6* | 57.6*
O=C1N/C(=N\N=C\c2ccco2)SC1Cc1ccccc1[N+](=O)[O-] (stereo not drawn) | 14.1 | -5.1 | 2.8 | -0.3 | 4.6* | 83.3* | 70.6* | 28.4*
Cc1cccc(-c2oc3ccccc3c2C#CCCO)c1 | 6.6 | -3.8 | -2.8 | -0.1 | 1.8 | 97.2* | 67.5* | 24.2*
C[C@H](O)[C@@H]1C(=O)N2CCc3c([nH]c4c(-c5ccccc5)cccc34)[C@@H]2C[C@@H]1N(C)C(=S)Nc1ccc(C#N)cc1 | . | . | . | . | 0.4 | . | . | .
Oc1ccccc1-c1cc(-c2ccccc2)n[nH]1 | . | -0.7 | 0.7 | 0.4 | -0.1 | 97.5* | 87.8* | 13.1*
O=C(NCCN1C(=O)S/C(=C/c2cccnc2)C1=O)c1ccc(S(=O)(=O)N2CCCC2)cc1 | . | -4.6 | 3.9 | 0.5 | 2.3 | . | . | .
COc1ccc(COC(=O)CCc2cc(OC)c(OC)c(OC)c2)cc1F | . | -4.8 | 11.2 | -0.5 | 0.4 | . | . | .
CCc1cc(/C(Cc2ccc3ccccc3n2)=N\O)c(O)cc1O | 22.4 | -5.3 | -4.2 | 0.2 | -0.5 | 88.5* | 55.1* | .
C/C(=N/NC(=O)Nc1ccccc1)c1ccc(C)cc1 | 28.7 | -2.8 | -2.8 | -0.3 | 0.1 | 104.9* | 75.5* | 19.5*
Cc1ccc(-c2[nH]c(-c3ccc(Cl)cc3)nc2SCC(=O)NCC2CCCO2)cc1 (stereo not drawn) | 9.5 | 0.5 | -8.6 | 0.1 | -1.2 | 107.6* | 83.5* | 85.7*
COc1ccc(OC)c(Nc2nc(NCCO)c3ccccc3n2)c1 | 11.0 | -2.5 | -8.2 | 1.0 | -0.1 | 88.5* | 85.5* | 34.8*
C=CC1CN(C(=O)OCC(Cl)(Cl)Cl)C2CC3c4ccc(OC)cc4NC3C3CC1C2CO3 (stereo not drawn) | 6.9 | -8.8 | 1.4 | -0.7 | . | 0.4 | . | .
O=C(OCC(=O)N1CCCC1)c1cnc(Cl)c(Cl)c1 | . | -1.3 | -0.5 | -0.1 | 0.1 | -0.9 | . | .
Cc1csc(N/N=C/c2ccccc2F)n1 | 2.5 | -1.3 | -2.8 | -0.5 | 2.4 | 40.7 | . | .
CN(C)c1nc(-c2ccccc2)nnc1C(F)(F)F | 17.4 | -7.8 | 2.8 | -2.0 | 1.9 | 96.2* | 114.2* | 25.0*
C1=C(c2ccccc2)CCN(c2ncnc3nc[nH]c23)C1 | 11.5 | -2.4 | -4.3 | 1.4 | 1.7 | 8.4 | . | .
CC1Cc2cc(S(=O)(=O)N3CCC(C(=O)N(C)Cc4ccccc4)CC3)ccc2N1C(=O)C1CC1 (stereo not drawn) | 4.7 | -1.5 | 2.3 | 0.3 | 0.0 | -0.4 | . | .
Clc1ccc(Oc2nnnn2-c2ccccc2)cc1 | -1.6 | -1.3 | 3.0 | -1.0 | -0.6 | -3.1 | . | .
COc1ccc(-c2nc(SCC(=O)NCc3ccco3)c(-c3ccccc3)[nH]2)cc1OC | -5.5 | -0.2 | -6.7 | 0.3 | 0.1 | 28.5 | . | .
O=C(NCCCn1ccnc1)c1cc2ccccc2oc1=O | 10.3 | -1.1 | 3.2 | 0.1 | 0.7 | 24.4 | . | .
COC(=O)C1=C(C)N(Cc2ccc(C(F)(F)F)cc2)C(=NCc2ccccc2C(F)(F)F)NC1c1ccc(F)cc1 (stereo not drawn) | . | . | . | . | -1.6 | . | . | .
N/C(=N\OC(=O)c1ccc(Cl)c(Cl)c1)c1cccnc1 | 18.8 | -0.3 | 2.2 | -0.1 | -0.5 | 79.8* | 79.6* | 13.8*
COc1ccc(/C=N/Nc2cc(C)nc3ccccc23)cc1 | 12.3 | -5.9 | -3.5 | 0.0 | 0.4 | 120.0* | 49.6* | .
CN1CCN(c2nc(-c3ccc(Br)cc3)nnc2-c2ccccc2)CC1 | 12.1 | -3.9 | -3.0 | 0.4 | 0.8 | 131.8* | 90.2* | 48.8*
Cc1ccc2c(c1)CCCN2CC(=O)Nc1cccc(S(=O)(=O)N2CCCC2)c1 | . | -3.5 | -5.2 | 0.0 | 0.7 | 23.0 | . | .
SMILES | AI-2 QS modul | MsrA act | HTR2A ag | Tb MetRS inh | MsrA inhibitor | AHR activator | AHR act cf | PXR act counter
Cc1cc(=O)[nH]c(N/N=C/c2c[nH]c3ccccc23)n1 | 13.9 | -2.8 | -0.2 | -0.3 | 2.0 | 20.1 | . | .
O=C(N/N=C/c1cc(Br)cs1)c1c[nH]c2ccccc12 | -19.9 | -4.8 | -5.8 | 0.5 | 4.0 | 91.3* | 144.9* | 25.7*
O=C(Nc1ccccc1C(=O)O)c1ccc2ccccc2n1 | 2.0 | -4.3 | -1.0 | -0.2 | 0.9 | 93.3* | 130.3* | 32.1*
Nc1c(Cl)cc(C2=NCCn3nc4cc([N+](=O)[O-])ccc4c32)cc1Cl | . | -2.4 | 1.5 | -0.4 | 0.3 | 118.0* | 103.7* | 54.3*
COc1ccc(-n2nc3cc(C)c(N)cc3n2)cc1Cl | 8.9 | -0.8 | 7.0 | -0.7 | 1.7 | 25.6 | . | .
COCCn1c(C)cc(/C=C2/NC(=O)N(c3cccc(Cl)c3)C2=O)c1C | 18.2 | -3.3 | -3.0 | -0.5 | 1.7 | 122.0* | 4.8 | 74.2*
CCCCNC(=O)CC1Nc2ccccc2NC1=O (stereo not drawn) | 11.2 | -3.7 | 2.4 | 0.1 | 0.4 | 85.7* | 51.7* | 57.9*
Cc1cc(C)n(CC(=O)c2ccccc2)c(=O)c1C#N | 28.6 | -3.0 | -6.1 | 0.3 | 0.4 | 99.8* | 104.6* | 21.6*
Cc1cc(OC(=O)c2ccccc2C)c([N+](=O)[O-])c(=O)[nH]1 | 11.9 | -1.5 | -1.2 | 0.0 | 2.4 | 0.4 | . | .
O=c1oc2ccccc2n1CCc1ccccc1 | -2.9 | -9.3 | -0.5 | -0.4 | -0.2 | 94.1* | 100.4* | 33.8*
COc1ccc(N2CCN(c3cc(C)c4ccccc4n3)CC2)cc1 | 14.9 | -13.6 | 2.5 | 1.1 | -0.2 | 33.4 | . | .
CCCC(C)C(=O)Nc1nc(C)c(-c2csc(Nc3ccccc3OC)n2)s1 (stereo not drawn) | 25.0 | -1.2 | -3.2 | -0.1 | 1.2 | 124.3* | 71.9* | 61.8*
O=[N+]([O-])c1cccc(NC(=S)N2CCc3ccccc3C2)c1 | -17.7 | -3.4 | -5.2 | 2.1 | 0.2 | 104.9* | 91.9* | 54.0*
Cc1ccc2c(c1)Oc1ccc(NC(=O)CCl)cc1C(=O)N2 | 6.5 | -2.9 | -3.1 | -0.1 | 0.9 | 19.6 | . | .
CCCCNC(=O)C1(C)CCCCN1C(=O)c1ccc2c(c1)C(C)(C)CCC2(C)C (stereo not drawn) | . | -5.6 | -2.0 | -0.3 | -0.7 | . | . | .
Cc1cccc(NC(=S)NNC(=O)c2ccccc2OC(F)F)c1 | 18.3 | -4.1 | -6.8 | -0.5 | 0.4 | 115.8* | 121.3* | 33.8*
CCn1cnc2cc(NCc3ccc(Br)cc3)ccc21 | -23.9 | . | . | . | -1.0 | 107.3* | 112.8* | 45.8*
